{
  "source": "paper PMC5722212",
  "about": "(Chemistry (Weinheim an der Bergstrasse, Germany), 2017)",
  "key": {"Hsp70": {"tested_on": "Hsp70", "test": "Western blot analysis of Hsp70 induction", "format": "cell-based", "settings": "geldanamycin 0.5 μM, 24 h; all cell lines", "how_it_was_run": "(§1)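 MDA-MB-231 and PC3-MM2 (DMEM), SK-MEL-28 (EMEM) or A549 (F-12K) cells, each in medium with 10% FBS and penicillin/streptomycin, were seeded at 100,000 cells/mL and grown 24 h at 37°C, 5% CO2. Cells were then treated with test compound, geldanamycin (0.5 μM) or DMSO vehicle for 24 h. Cold-PBS harvest, lysis with protease inhibitors, BCA-equalised protein, reducing 10% gels, PVDF, HRP chemiluminescence; actin loading control.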"}, "Akt": {"tested_on": "Akt", "test": "Western blot analysis of cytosolic Hsp90-dependent client protein Akt", "format": "cell-based", "settings": "geldanamycin 0.5 μM, 24 h; all cell lines", "how_it_was_run": "as §1"}},
  "data": [
    {"smiles": "COC1=C2C[C@@H](C)C[C@H](OC)[C@H](O)[C@@H](C)/C=C(\\C)[C@H](OC(N)=O)[C@@H](OC)/C=C\\C=C(/C)C(=O)NC(=CC1=O)C2=O", "note": "[geldanamycin]", "values": [
      {"measurement": "levels of Hsp70", "setting": "Hsp70", "value": "increased the levels of Hsp70"},
      {"measurement": "degradation of Akt", "setting": "Akt", "value": "induced the degradation of Akt"}
    ]}
  ]
}
